In the library only some 1.3% were active in any assay of this set; here they are far more common.
TDP2 inh: TDP2 (human) inhibition, absorbance primary screen; 370,000 compounds, 0.34% hits; O95551; AID 720702; recombinant TDP2, T5PNP hydrolysis, p-nitrophenol absorbance 415 nm; inhibition, % at 12.8 µM;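 active = inhibition above the mean of all tested compounds plus 3 SD, set per campaign, cut at about 25% in these data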;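 note: 0% = DMSO with enzyme and 100% = buffer with substrate but no TDP2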
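Read-out basis: percent inhibition. System: recombinant human TDP2. Buffer or medium: Mg2+-containing Tris-HCl buffer, pH 7.5. Repeats: single replicate. Timing: reaction 2 h, 37 °C. Benchmarks: high control without enzyme, low control DMSO plus TDP2. Probe or stimulus: 5 mM T5PNP. Doses: 12.8 µM only. Measured by: epi absorbance of p-nitrophenol freed from T5PNP by hydrolysis.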
LEDGF integ inh: blocks HIV-1 LEDGF/p75-dependent DNA integration; TR-FRET IN-LEDGF/p75 DNA integration, Eu/Cy5; inhibition, % at 3.7 µM; 370,000 compounds, 0.64% hits; AID 743269;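 active = inhibition above the screen-wide mean plus 3 SD, cut at about 13% in these data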;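 note: signal is the Cy5 over europium emission ratio at 671 and 618 nm; 0% = plate median of compound wells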
ARFGAP1 inh: inhibitors of rat ARFGAP1. Q62848. Arfgap1-stimulated ARF1 GTP hydrolysis, GDP FP detection. inhibition, % at 16.5 µM. 360,000 compounds, 0.26% hits;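 active = inhibition above a per-plate limit, mean inhibition of low control wells plus 3 SD, cut at about 25% in these data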;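 note: 0% = DMSO wells with enzyme and 100% = wells lacking Arfgap1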
Target sequence (Q62848 1-136 limits assumed): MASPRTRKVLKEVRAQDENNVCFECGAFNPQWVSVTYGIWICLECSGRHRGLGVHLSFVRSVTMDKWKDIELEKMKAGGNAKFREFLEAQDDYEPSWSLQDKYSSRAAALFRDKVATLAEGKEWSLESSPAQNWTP
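System: truncated rat Arfgap1 GAP domain / Benchmarks: high control wells lacking Arfgap1, low control full reaction with DMSO / Times: compound-enzyme preincubation 20 min, reaction 120 min, detection 60 min, 25 °C / Repeats: one replicate per compound / Also added: human ARF1(Δ1-17)-GTP substrate / Measured by: Tracer-displacement fluorescence polarization with EDTA stop, 620/688 nm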
ASAP1 GAP inh: ASAP1 ArfGAP inhibition. Q9ULH1. 360,000 compounds, 0.19% hits. inhibition, % at 16.5 µM. ASAP1-stimulated ARF1 GTP hydrolysis, GDP FP detection; in the data active = inhibition above about 25%;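 note: 0% = vehicle with enzyme and substrate and 100% = no enzyme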
Target sequence (Q9ULH1 325-724 limits assumed): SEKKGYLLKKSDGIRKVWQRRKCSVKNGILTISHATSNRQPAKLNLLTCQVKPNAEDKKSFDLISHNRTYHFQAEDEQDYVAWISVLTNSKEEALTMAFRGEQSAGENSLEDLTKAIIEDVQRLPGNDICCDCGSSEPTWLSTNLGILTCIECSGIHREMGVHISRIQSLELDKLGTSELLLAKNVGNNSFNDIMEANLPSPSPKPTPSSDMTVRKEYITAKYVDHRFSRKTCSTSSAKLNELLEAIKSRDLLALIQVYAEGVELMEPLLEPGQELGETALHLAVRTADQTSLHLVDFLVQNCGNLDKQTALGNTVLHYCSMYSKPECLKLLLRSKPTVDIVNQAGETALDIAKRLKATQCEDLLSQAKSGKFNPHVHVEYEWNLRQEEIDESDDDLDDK
CASP6 VEID inh: caspase-6 (human) enzyme inhibition | P55212 | purified caspase-6, Z-VEID-R110 cleavage fluorescence | inhibition, % at 12.5 µM | 350,000 compounds, 0.53% hits | AID 686996;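 active = mean inhibition across replicates at least about 35%, with every replicate also reaching that limit, limit read from the data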;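 note: 0% = median of neutral control wells and 100% = no fluorescence left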
ASAP1 inh confirm: confirmation of human ASAP1 inhibitors; ASAP1-stimulated Arf1 GTPase, GDP fluorescence polarization; shares compounds with ASAP1 GAP inh; inhibition, % at 16.5 µM; AID 624431; 620 compounds, 37% hits;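 active = mean inhibition over triplicates exceeds the hit threshold derived for the earlier primary screening run, cut at about 25% in these data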
* marks the source's active call; other numbers are inactive results; nt = not tested or not shown.

SMILES | TDP2 inh | LEDGF integ inh | ARFGAP1 inh | ASAP1 GAP inh | CASP6 VEID inh | ASAP1 inh confirm
O=C(CSc1nnc(CNC(=O)c2ccccc2)o1)NCCc1ccccc1 | -3 | -1 | 7 | -6 | -1 | nt
N#Cc1cccc(NC(=O)CSc2ccc3c4c(cccc24)C(=O)c2ccccc2-3)c1 | 12 | 0 | 24 | 100* | nt | 111*
Cc1cc(N=Cc2c(O)n(-c3ccc4c(c3)OCO4)c(=O)c3ccccc23)ccn1 | -3 | 0 | -8 | 39* | nt | 50*
CC(C)(C)C(C(=O)NCc1ccccc1)N1CCN(CCN2CCOCC2)CC1 (stereo unspecified) | -2 | 1 | -7 | -4 | -8 | nt
O=C(Cc1ccccc1)O/N=C1\CCCc2ccccc21 | -22 | 4 | -4 | 26* | -3 | 8
O=C(NCc1ccncc1)c1ccccc1Nc1ccc(SC(F)F)cc1 | 2 | -3 | 2 | 28* | -6 | 15
Cc1noc(C)c1COc1ccc(C(=O)OCC(=O)NCc2ccccc2Cl)cc1 | 7 | 1 | 8 | 28* | -1 | 2
Cc1ccc(S(=O)(=O)NNC(=S)NC(=O)c2ccc([N+](=O)[O-])cc2)cc1 | 9 | -1 | 0 | -7 | nt | nt
COc1ccc(Br)cc1C(=O)Nc1ccc(N2CCCC2)cc1 | 9 | 2 | 46* | 32* | -2 | 49*
CCN1C[C@@H]2[C@@H]3C(=O)N(Cc4ccccc4)C(=O)[C@@H]3[C@](Cc3ccccc3)(C1=O)N2C(=O)c1ccc(Cl)cc1 | -2 | -1 | 7 | 56* | 0 | 1
COCCNc1nc(C)c(C(C)=O)s1 | -7 | 0 | -7 | 26* | -1 | 3
O=C1[C@@H]2CSCN2C(=O)CN1Cc1c(F)cccc1Cl | 4 | 0 | -2 | 26* | -3 | -6
CCOc1cc(/C=C/c2ccc3cccc([N+](=O)[O-])c3n2)ccc1O | 0 | -3 | 7 | 1 | 22 | nt
COc1ccc(N(/N=C2\Sc3ccccc3C2=O)C(C)=O)cc1 | 14 | 2 | -14 | 12 | nt | nt
FC(F)C(F)(F)c1cc(-c2ccccc2)n[nH]1 | 0 | 3 | 0 | -14 | -2 | nt
CC1(C)CC(CCC(=O)Nc2ccc(S(N)(=O)=O)cc2)C(=O)O1 (stereo unspecified) | 1 | -1 | -5 | 25* | nt | -4
O=C(CN1C(=O)c2cccc3cccc1c23)Nc1ccc2c(c1)OCO2 | -8 | -3 | 1 | -3 | nt | nt
COC(=O)C[C@@H]1CC[C@H]2[C@H](COc3ccc(NC(=O)c4cnccn4)cc3C(=O)N2C)O1 | nt | nt | nt | nt | -2 | nt
COc1cc(/C=C(/C#N)c2nc3ccccc3[nH]2)ccc1OCc1ccc(C(=O)O)o1 | -6 | 0 | 6 | 1 | 24 | nt
O=S(=O)(Nc1ccncc1)c1cc(Cl)ccc1Cl | 1 | -1 | 10 | -7 | -2 | nt
CC(C)N1CCC(C)(C(=O)Nc2cccc(Oc3ccccc3)c2)C1 (stereo unspecified) | 5 | -3 | -17 | 5 | -1 | nt
COc1ccc(C(=O)Nc2ncc3c(n2)CC(c2ccco2)CC3=O)cc1 (stereo unspecified) | 7 | 0 | -7 | 13 | 6 | nt
CCOC1=C2[C@@H](CN(S(=O)(=O)c3ccccc3C)[C@H]2c2ccc(Cl)cc2)[C@H]2C(=O)N(C3CCCCC3)C(=O)[C@H]2C1 | -2 | -2 | 6 | -16 | -2 | nt
O=C(N/N=C/c1ccc([N+](=O)[O-])cc1)c1ccc(COc2ccccc2-c2ccccc2)cc1 | 2 | 4 | 1 | 31* | -3 | 81*
OCCCNc1cc(-c2ccnc(Nc3cccc(Cl)c3)n2)ccn1 | 0 | 0 | 10 | 27* | -3 | 18
SMILES | TDP2 inh | LEDGF integ inh | ARFGAP1 inh | ASAP1 GAP inh | CASP6 VEID inh | ASAP1 inh confirm
Cc1ccc(Nc2nc(NCCO)c3ccccc3n2)cc1C | -14 | 3 | 18 | 28* | 13 | 6
CNC(=S)N(CCc1c(C)[nH]c2ccc(C)cc12)Cc1cccs1 | -9 | 4 | 10 | 26* | 2 | 21
CN(C(=O)COc1ccc2ccc(=O)oc2c1)C1CCS(=O)(=O)C1 (stereo unspecified) | -15 | -2 | 5 | 28* | nt | 6
CCCCCCCCCCCC(=O)c1c(O)cccc1O | -2 | 2 | 14 | 28* | 6 | 11
S=c1[nH]nc(Cc2cccs2)n1-c1ccccc1Cl | 2 | -1 | -1 | 26* | 1 | 6
Cc1cc(-c2cc(NC(=O)Cc3c(C)[nH]c4ccccc34)ccc2Nc2cccnc2)ccc1F | 8 | -2 | 17 | 19 | -1 | nt
COc1ccccc1C(=O)COC(=O)c1nc(Cl)ccc1Cl | 5 | 1 | 9 | -7 | -2 | nt
Cc1ccc(CNC(=O)CN(Cc2cccs2)C(=O)C2(C)CC(=O)N=C3C=CC=CN32)cc1 (stereo unspecified) | 6 | 0 | -2 | 7 | 2 | nt
Cc1ccc(S(=O)(=O)N(CC2CO2)c2cc(Cl)ccc2Cl)cc1 (stereo unspecified) | -1 | -7 | 10 | 28* | 4 | 1
CS(=O)(=O)Nc1ccc(-c2ccc(/C=C3\SC(N)=NC3=O)o2)cc1 | -5 | -3 | 10 | 30* | 3 | 62*
Cc1cccc(-c2cccc3c4c([nH]c23)[C@@H]2C[C@H](N(C)C(=O)Nc3ccccc3C)[C@H]([C@H](C)O)CN2CC4)c1 | 0 | -1 | nt | nt | nt | nt
CCCNC(=O)N1CCC(C(=O)c2ccc(F)cc2)CC1 | 11 | -2 | -4 | 5 | nt | nt
CC(=O)NCCNc1nc2cc(-c3ccccc3)sc2c(=O)n1C | -10 | 3 | -4 | 28* | 3 | 5
CCc1ccc(OCC(=O)N2CCc3ccccc32)cc1 | 9 | -3 | -16 | 26* | -2 | 10
Cc1c(Cl)cccc1NC(=O)CN1CCN(CCO)CC1 | 0 | 0 | -5 | 4 | nt | nt
Cn1c(C(=O)N2CCCC2)cc2c(=O)n(C)c3ccccc3c21 | -1 | 4 | -5 | 2 | 3 | nt
C/C(=N/NS(=O)(=O)c1ccc(C)cc1)c1ccc(NC(=O)C(F)(F)F)cc1 | 1 | 0 | 2 | 25* | -4 | 8
CCOc1ccc(NC(=O)CN(C)C(=O)c2cn(-c3ccc(C)cc3)nc2-c2cccc(OC)c2)cc1OCC | -11 | -1 | 11 | 34* | 3 | 14
COc1ccc(NC(=O)N2C[C@H](O)COC[C@H]3O[C@H](CC(=O)NC4Cc5ccccc5C4)CC[C@@H]32)cc1 | nt | nt | nt | nt | 0 | nt
O=C(Cc1ccc(Cl)cc1)NCc1ccccc1Cl | 0 | -6 | 16 | 1 | -4 | nt
COCC(=O)N1[C@H](CO)[C@H]2c3ccccc3N(C(=O)Nc3ccccc3F)C[C@H]21 | nt | nt | nt | nt | 2 | nt
NC(=O)COC(=O)CC(NC(N)=O)c1ccc(Cl)cc1 (stereo unspecified) | 6 | 0 | 1 | 26* | -1 | 0

Source: PubChem (several laboratories)
